ChEMBL document CHEMBL1150264, “Design and microwave-assisted synthesis of novel macrocyclic peptides active at melanocortin receptors: discovery of potent and selective hMC5R receptor antagonists” (J Med Chem, 2008)
The source made the active and inactive calls. The calls are words filed in the database; no cut-off is given here.

How the values were obtained:
[1] = biological target: T1, Melanocyte-stimulating hormone receptor (Homo sapiens, UniProt Q01726); experiment: Agonist activity at human melanocortin 1 receptor expressed in HEK293 cells assessed as cAMP accumulation at 10 uM realtive to MT2; assay type: functional, cell-based
Procedure, shortened: (§1)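 cAMP accumulation assay in stably transfected HEK293 cells: 0.5 mM IBMX preincubation, 3 min ligand exposure at 37 °C, [3H]cAMP/PKA binding read-out against a standard curve. The cAMP produced at 10 μM ligand is expressed as percent of that produced by 10 μM MT-II (% max effect).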
Target sequence in this assay (Q01726 whole entry, looked up): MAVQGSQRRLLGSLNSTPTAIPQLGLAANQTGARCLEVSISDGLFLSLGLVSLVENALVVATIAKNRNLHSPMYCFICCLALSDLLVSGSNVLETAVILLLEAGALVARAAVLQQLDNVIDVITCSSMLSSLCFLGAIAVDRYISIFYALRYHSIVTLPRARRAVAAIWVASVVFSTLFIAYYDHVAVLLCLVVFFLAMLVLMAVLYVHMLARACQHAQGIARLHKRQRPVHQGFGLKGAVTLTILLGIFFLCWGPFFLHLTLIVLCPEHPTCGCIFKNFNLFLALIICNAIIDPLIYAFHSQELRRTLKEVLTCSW

[2] = biological target: T1, Melanocyte-stimulating hormone receptor; experiment: Agonist activity at human melanocortin 1 receptor expressed in HEK293 cells assessed as cAMP accumulation at 10 uM; assay type: functional, cell-based; procedure, shortened: as §1
Target sequence in this assay (Q01726 whole entry, looked up): as above

Melanocortin receptor 3 [3] = biological target: T2, Melanocortin receptor 3 (Homo sapiens, UniProt P41968); experiment: Agonist activity at human melanocortin 3 receptor expressed in HEK293 cells assessed as cAMP accumulation at 10 uM realtive to MT2; assay type: functional, cell-based; procedure, shortened: as §1
Melanocortin receptor 5 [4] = biological target: T3, Melanocortin receptor 5 (Homo sapiens, UniProt P33032); experiment: Agonist activity at human melanocortin 5 receptor expressed in HEK293 cells assessed as cAMP accumulation at 10 uM; assay type: functional, cell-based; procedure, shortened: as §1
Melanocortin receptor 4 [5] = biological target: T4, Melanocortin receptor 4 (Homo sapiens, UniProt P32245); experiment: Agonist activity at human melanocortin 4 receptor expressed in HEK293 cells assessed as cAMP accumulation at 10 uM; assay type: functional, cell-based; procedure, shortened: as §1
Melanocortin receptor 4 [6] = biological target: T4, Melanocortin receptor 4; experiment: Agonist activity at human melanocortin 4 receptor expressed in HEK293 cells assessed as cAMP accumulation at 10 uM realtive to MT2; assay type: functional, cell-based; procedure, shortened: as §1
Melanocortin receptor 5 [7] = biological target: T3, Melanocortin receptor 5; experiment: Antagonist activity at human melanocortin 5 receptor expressed in HEK293 cells; assay type: functional, cell-based
Procedure, shortened: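 Antagonism at hMC5R in the HEK293 cAMP assay (IBMX, 3 min at 37 °C, [3H]cAMP/PKA read-out). Four antagonist doses spanning 10−10 to 10−6 M were tested against MT-II agonist dose-response curves. pA2 derived by Schild analysis.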

Melanocortin receptor 5 [8] = biological target: T3, Melanocortin receptor 5; experiment: Agonist activity at human melanocortin 5 receptor expressed in HEK293 cells assessed as cAMP accumulation at 10 uM realtive to MT2; assay type: functional, cell-based; procedure, shortened: as §1
Melanocortin receptor 4 [9] = biological target: T4, Melanocortin receptor 4; experiment: Displacement of [125I]-[Nle4, D-Phe7]alpha-MSH from human melanocortin 4 receptor expressed in HEK293 cells at 10 uM; assay type: cell-based
Melanocortin receptor 5 [10] = biological target: T3, Melanocortin receptor 5; experiment: Displacement of [125I]-[Nle4, D-Phe7]alpha-MSH from human melanocortin 5 receptor expressed in HEK293 cells; assay type: cell-based
Procedure, shortened: (§2)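 Whole HEK293 cells stably expressing each hMCR, seeded 48 h before assay (50000 cells/well), washed in MEM with 25 mM bicarbonate. Cells incubated 40 min at 37 °C with unlabeled peptide plus [125I]-NDP-α-MSH (33.06 pM, 20000 cpm/well) in MEM, 25 mM HEPES pH 7.4, 0.2% BSA, 1 mM 1,10-phenanthroline, leupeptin, bacitracin. Cells washed, lysed with NaOH/Triton X-100, and gamma-counted. IC50 by nonlinear fit, two experiments in triplicate […].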

Melanocortin receptor 3 [11] = biological target: T2, Melanocortin receptor 3; experiment: Displacement of [125I]-[Nle4, D-Phe7]alpha-MSH from human melanocortin 3 receptor expressed in HEK293 cells at 10 uM; assay type: cell-based
[12] = biological target: T1, Melanocyte-stimulating hormone receptor; experiment: Displacement of [125I]-[Nle4, D-Phe7]alpha-MSH from human melanocortin 1 receptor expressed in HEK293 cells; assay type: cell-based; procedure, shortened: as §2
Target sequence in this assay (Q01726 whole entry): as the sequence (Q01726 whole entry, looked up) above

[13] = biological target: T1, Melanocyte-stimulating hormone receptor; experiment: Agonist activity at human melanocortin 1 receptor expressed in HEK293 cells assessed as cAMP accumulation; assay type: functional, cell-based
Procedure, shortened: (§3)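 Stably transfected HEK293 cells seeded 48 h before assay (50000 cells/well), rinsed, preincubated 1 min at 37 °C in Earle's balanced salt solution with 0.5 mM IBMX, then given peptide at varying concentrations for 3 min at 37 °C. Stopped with ice-cold Tris/EDTA and boiling 7 min. cAMP measured by [3H]cAMP competition for PKA against a standard curve. EC50 by nonlinear least-squares fit, mean of two experiments in triplicate.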
Target sequence in this assay (Q01726 whole entry): as the sequence (Q01726 whole entry, looked up) above

Melanocortin receptor 3 [14] = biological target: T2, Melanocortin receptor 3; experiment: Agonist activity at human melanocortin 3 receptor expressed in HEK293 cells assessed as cAMP accumulation; assay type: functional, cell-based; procedure, shortened: as §3
Melanocortin receptor 4 [15] = biological target: T4, Melanocortin receptor 4; experiment: Displacement of [125I]-[Nle4, D-Phe7]alpha-MSH from human melanocortin 4 receptor expressed in HEK293 cells; assay type: cell-based; procedure, shortened: as §2
Melanocortin receptor 3 [16] = biological target: T2, Melanocortin receptor 3; experiment: Agonist activity at human melanocortin 3 receptor expressed in HEK293 cells assessed as cAMP accumulation at 10 uM; assay type: functional, cell-based; procedure, shortened: as §1
Melanocortin receptor 3 [17] = biological target: T2, Melanocortin receptor 3; experiment: Displacement of [125I]-[Nle4, D-Phe7]alpha-MSH from human melanocortin 3 receptor expressed in HEK293 cells; assay type: cell-based; procedure, shortened: as §2
Melanocortin receptor 5 [18] = biological target: T3, Melanocortin receptor 5; experiment: Agonist activity at human melanocortin 5 receptor expressed in HEK293 cells assessed as cAMP accumulation; assay type: functional, cell-based; procedure, shortened: as §3
Melanocortin receptor 4 [19] = biological target: T4, Melanocortin receptor 4; experiment: Agonist activity at human melanocortin 4 receptor expressed in HEK293 cells assessed as cAMP accumulation; assay type: functional, cell-based; procedure, shortened: as §3

T3 sequence (P33032 whole entry): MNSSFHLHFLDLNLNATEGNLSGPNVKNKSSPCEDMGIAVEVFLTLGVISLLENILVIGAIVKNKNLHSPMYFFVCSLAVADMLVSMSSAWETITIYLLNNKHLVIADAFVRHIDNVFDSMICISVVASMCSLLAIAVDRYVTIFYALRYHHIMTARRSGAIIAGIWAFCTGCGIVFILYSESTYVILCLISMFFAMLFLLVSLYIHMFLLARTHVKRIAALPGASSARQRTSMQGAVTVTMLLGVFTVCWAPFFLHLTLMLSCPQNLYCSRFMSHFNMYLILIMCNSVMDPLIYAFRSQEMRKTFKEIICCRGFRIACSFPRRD
T2 sequence (P41968 whole entry): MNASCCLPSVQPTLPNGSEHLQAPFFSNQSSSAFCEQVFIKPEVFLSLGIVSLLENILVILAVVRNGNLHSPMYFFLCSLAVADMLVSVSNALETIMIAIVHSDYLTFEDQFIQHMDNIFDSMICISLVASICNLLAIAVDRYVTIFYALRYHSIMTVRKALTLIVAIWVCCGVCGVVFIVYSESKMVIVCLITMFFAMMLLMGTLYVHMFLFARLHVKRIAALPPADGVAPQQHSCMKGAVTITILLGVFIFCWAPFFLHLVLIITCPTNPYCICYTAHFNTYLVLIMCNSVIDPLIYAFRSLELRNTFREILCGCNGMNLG
T4 sequence (P32245 whole entry): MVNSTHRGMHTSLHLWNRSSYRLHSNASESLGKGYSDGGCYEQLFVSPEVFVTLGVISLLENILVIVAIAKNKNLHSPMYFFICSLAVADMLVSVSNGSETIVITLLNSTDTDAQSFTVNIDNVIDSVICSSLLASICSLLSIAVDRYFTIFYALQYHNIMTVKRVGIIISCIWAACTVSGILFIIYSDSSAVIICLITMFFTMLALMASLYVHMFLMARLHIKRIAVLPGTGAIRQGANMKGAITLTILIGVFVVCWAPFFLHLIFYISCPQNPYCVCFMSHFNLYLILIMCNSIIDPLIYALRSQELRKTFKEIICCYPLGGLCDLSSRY

| SMILES | Activity [1] [%] | Activity (Melanocortin receptor 3 [3]) [%] | Activity (Melanocortin receptor 5 [4]) | Activity (Melanocortin receptor 4 [5]) | Activity (Melanocortin receptor 4 [6]) [%] | Activity (Melanocortin receptor 5 [8]) [%] | IC50 (Melanocortin receptor 5 [10]) [nM] | IC50 [12] [nM] | EC50 [13] [nM] | EC50 (Melanocortin receptor 3 [14]) [nM] | IC50 (Melanocortin receptor 4 [15]) [nM] | IC50 (Melanocortin receptor 3 [17]) [nM] | also measured |
| --- | --- | --- | --- | --- | --- | --- | --- | --- | --- | --- | --- | --- | --- |
| N=C(N)NCCC[C@@H]1NC(=O)[C@H](Cc2ccc3ccccc3c2)NC(=O)[C@H](Cc2cnc[nH]2)NC(=O)c2cc([N+](=O)[O-])ccc2SC[C@@H](C(N)=O)NC(=O)[C@H](Cc2c[nH]c3ccccc23)NC1=O | 0 | 21 | inactive | inactive | 0 | 0 | – | – | – | – | – | – | Activity [2]: inactive; pA2 (Melanocortin receptor 5 [7]): 8.3 |
| N=C(N)NCCC[C@@H]1NC(=O)[C@@H](Cc2ccccc2)NC(=O)C2(Cc3ccccc3C2)NC(=O)c2cc([N+](=O)[O-])ccc2SC[C@@H](C(N)=O)NC(=O)[C@H](Cc2c[nH]c3ccccc23)NC1=O | 52 | 40 | inactive | inactive | 0 | 0 | 560 | > 1000 | > 1000 | > 5000 | – | – | Activity (Melanocortin receptor 4 [9]): inactive; Activity (Melanocortin receptor 3 [11]): inactive |
| N=C(N)NCCC[C@@H]1NC(=O)[C@@H](Cc2ccccc2)NC(=O)[C@H](CC2CCCCC2)NC(=O)c2cc([N+](=O)[O-])ccc2SC[C@@H](C(N)=O)NC(=O)[C@H](Cc2c[nH]c3ccccc23)NC1=O | 92 | > 100 | inactive | inactive | 0 | 0 | 38 | > 2000 | 810 | > 4000 | – | > 1000 | Activity (Melanocortin receptor 4 [9]): inactive |
| NC(=O)[C@@H]1CSc2ccc([N+](=O)[O-])cc2C(=O)N[C@@H](Cc2cnc[nH]2)C(=O)N[C@H](Cc2ccccc2)C(=O)N[C@@H](CCCN=C(N)N)C(=O)N[C@@H](Cc2c[nH]c3ccccc23)C(=O)N1 | – | – | – | – | – | – | 190 | 3.7 | 2 | 2 | 47 | 40 | EC50 (Melanocortin receptor 5 [18]): 44 nM; EC50 (Melanocortin receptor 4 [19]): 37 nM |
| NC(=O)[C@@H]1CSc2ccc([N+](=O)[O-])cc2C(=O)N[C@@H](Cc2cnc[nH]2)C(=O)N[C@@H](Cc2ccc3ccccc3c2)C(=O)N[C@@H](CCCN=C(N)N)C(=O)N[C@@H](Cc2c[nH]c3ccccc23)C(=O)N1 | – | – | – | – | – | – | – | – | – | – | – | – | IC50 (Melanocortin receptor 4 [15]; hek293): > 5000 nM; IC50 (Melanocortin receptor 5 [10]; hek293): 130 nM; IC50 ([12]; hek293): > 2000 nM; EC50 (Melanocortin receptor 3 [14]; hek293): 50 nM; IC50 (Melanocortin receptor 3 [17]; hek293): > 1000 nM |

Second part, led by results:

| Activity [1] [%] | Activity (Melanocortin receptor 3 [3]) [%] | Activity (Melanocortin receptor 5 [4]) | Activity (Melanocortin receptor 4 [5]) | Activity (Melanocortin receptor 4 [6]) [%] | Activity (Melanocortin receptor 5 [8]) [%] | IC50 (Melanocortin receptor 5 [10]) [nM] | IC50 [12] [nM] | EC50 [13] [nM] | EC50 (Melanocortin receptor 3 [14]) [nM] | IC50 (Melanocortin receptor 4 [15]) [nM] | IC50 (Melanocortin receptor 3 [17]) [nM] | SMILES | also measured |
| --- | --- | --- | --- | --- | --- | --- | --- | --- | --- | --- | --- | --- | --- |
| 105 | 0 | inactive | inactive | 1 | 0 | > 2000 | 1000 | 100 | – | > 1000 | – | N=C(N)NCCC[C@@H]1NC(=O)[C@@H](Cc2ccccc2)NC(=O)[C@H](Cc2cnc[nH]2)NC(=O)c2cc([N+](=O)[O-])ccc2SC[C@@H](C(N)=O)NC(=O)[C@@H](Cc2c[nH]c3ccccc23)NC1=O | Activity (Melanocortin receptor 3 [16]): inactive; Activity (Melanocortin receptor 3 [11]): inactive |
| 0 | > 100 | inactive | inactive | 0 | 0 | 58 | > 1000 | – | > 1000 | > 1000 | 380 | N=C(N)NCCC[C@@H]1NC(=O)[C@@H](Cc2ccccc2)NC(=O)[C@@H]2CCCN2C(=O)c2cc([N+](=O)[O-])ccc2SC[C@@H](C(N)=O)NC(=O)[C@H](Cc2c[nH]c3ccccc23)NC1=O | Activity [2]: inactive |
| – | – | – | – | – | – | 340 | 180 | 71 | 56 | > 1000 | 610 | NC(=O)[C@@H]1CSc2ccc([N+](=O)[O-])cc2C(=O)N[C@@H](Cc2cnc[nH]2)C(=O)N[C@H](Cc2ccccc2)C(=O)N[C@@H](CCCN=C(N)N)C(=O)N[C@@H](Cc2ccc3ccccc3c2)C(=O)N1 | – |
